# Measured values published in article PMC7723568 (Annals of Translational Medicine, 2020).
# “Also recorded” adds a separate entry of the source. Where no end group is shown, it is not given here.
# Assays:
# [1] = system: CD44v3–v10 over expressed HEK-293 cells; format: binding, human; details: in words; 1×10^10 pfu/well, 37 °C, 1 h
# In short: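 HEK-293 cells were transfected with a CD44v3–v10 plasmid or an empty plasmid, and assayed 48 h later. Candidate or unrelated phages (1×10^10 pfu/well) were bound for 1 h at 37 °C, then washed six times. Detection used goat anti-M13 (1:200), HRP secondary (1:5,000) and TMB, read at OD450. Selectivity = (ODpv – ODbv)/(ODpc – ODbc), with backgrounds from cells without phage. Triplicate, mean ± SD.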
# [2] = system: SGC-7901 subcutaneous GC xenograft; experiment: In vivo fluorescence imaging of SGC-7901 xenograft models; parameters: species or system BALB/c-nu/nu mice; details: FITC labeled, 1 µg/g body weight, tail vein
# In short: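 Male BALB/c nude mice (4–5 weeks, 20–25 g) received 5×10^6 SGC-7901 cells subcutaneously in the axilla, and tumours grew about 3 weeks to 1 cm3. Mice were randomised to two groups of ten. Each group received FITC-peptide probe or FITC-scrambled peptide, 1 µg/g via the tail vein. Under isoflurane, five mice per group were imaged every half hour until the probe was excreted. Signal was expressed as (p/sec/cm2/sr)/(µW/cm2), mean ± SE.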
# [3] = system: excised tumor and organs (liver, stomach, kidney, lung, heart) of SGC-7901 xenograft mice; experiment: Biodistribution: fluorescence imaging of excised tumor and organs; format: in vivo, BALB/c-nu/nu mice; details: FITC labeled, 1 µg/g, i.v., 3 h after injection
# CD44v3–v10 protein = CD44v3–v10 protein (Homo sapiens, UniProt P16070); experiment: Binding affinity to CD44v3–v10 protein
# In short: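 Biotin-labelled peptide at a range of concentrations was incubated with immobilised recombinant CD44v3–v10 protein, with BSA as the comparison surface. Bound peptide was read as OD values, as in the competitive ELISA. Kd came from fitted binding curves and Scatchard plots. A scrambled peptide was the control. Each point was measured three times, mean ± SD.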
# MKN-45 cells = experiment: Immunofluorescence staining of MKN-45 cells; format: cell-based; details: 5 µM FITC-labeled peptide, 37 °C, 10 min, co-stained with anti-CD44v6 antibody
# In short: (§1)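 Gastric cancer cells were grown in RPMI 1640 with 10% FBS and seeded on coverslips overnight. They were fixed in 4% paraformaldehyde and blocked in 3% BSA. Cells were labelled with monoclonal anti-CD44v6 (1:500, 1 h) and a Cy3 secondary, then with 5 µM FITC-peptide at 37 °C for 10 min. Nuclei were stained with DAPI; imaging was by fluorescence microscopy at ×400.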
# [4] = system: HEK-293 cells transfected with empty plasmids; experiment: Immunofluorescence staining of HEK-293 cells transfected with empty plasmid; format: cell-based, human; details: 5 µM rhodamine B-labeled peptide; GFP reporter
# In short: (§2)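 HEK-293 cells were grown in DMEM with 10% FBS and transfected 48 h beforehand with a GFP-reporter CD44v3–v10 plasmid or an empty plasmid. Cells were fixed in 4% paraformaldehyde and blocked in 3% BSA. They were then stained with 5 µM rhodamine B-labelled peptide, with scrambled peptide as control. Nuclei were stained with DAPI, and cells were imaged by fluorescence microscopy at ×400.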
# [5] = system: CD44v3–v10 over expressed HEK-293 cells; experiment: Immunofluorescence staining of CD44v3–v10 over expressed HEK-293 cells; format: cell-based, human; details: 5 µM rhodamine B-labeled peptide; GFP reporter
# In short: as §2
# MKN-28 cells = experiment: Immunofluorescence staining of MKN-28 cells; format: cell-based; details: 5 µM FITC-labeled peptide, 37 °C, 10 min, co-stained with anti-CD44v6 antibody
# In short: as §1
# SGC-7901 cells = experiment: Immunofluorescence staining of SGC-7901 cells; format: cell-based; details: 5 µM FITC-labeled peptide, 37 °C, 10 min, co-stained with anti-CD44v6 antibody
# In short: as §1
# [6] = system: Recombinant CD44v3–v10 protein; experiment: Competitive inhibition ELISA on recombinant CD44v3–v10 protein; format: binding, human; details: in words; CD44v3–v10 protein 1 µg/well; various peptide concentrations; n = 3
# In short: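 Plates were coated with recombinant CD44v3–v10 protein (1 µg/well) and preincubated with candidate or control peptide at various concentrations. Candidate phage binding was then read by phage ELISA: goat anti-M13 (1:200), HRP secondary (1:5,000), TMB, OD450. Inhibition = 100% – 100%×(ODt – ODb)/(ODi – ODb), where ODb is wells lacking anti-M13 antibody.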
# Chain of CD44v3–v10 protein (P16070 21-699 isoform P16070-4 limits assumed): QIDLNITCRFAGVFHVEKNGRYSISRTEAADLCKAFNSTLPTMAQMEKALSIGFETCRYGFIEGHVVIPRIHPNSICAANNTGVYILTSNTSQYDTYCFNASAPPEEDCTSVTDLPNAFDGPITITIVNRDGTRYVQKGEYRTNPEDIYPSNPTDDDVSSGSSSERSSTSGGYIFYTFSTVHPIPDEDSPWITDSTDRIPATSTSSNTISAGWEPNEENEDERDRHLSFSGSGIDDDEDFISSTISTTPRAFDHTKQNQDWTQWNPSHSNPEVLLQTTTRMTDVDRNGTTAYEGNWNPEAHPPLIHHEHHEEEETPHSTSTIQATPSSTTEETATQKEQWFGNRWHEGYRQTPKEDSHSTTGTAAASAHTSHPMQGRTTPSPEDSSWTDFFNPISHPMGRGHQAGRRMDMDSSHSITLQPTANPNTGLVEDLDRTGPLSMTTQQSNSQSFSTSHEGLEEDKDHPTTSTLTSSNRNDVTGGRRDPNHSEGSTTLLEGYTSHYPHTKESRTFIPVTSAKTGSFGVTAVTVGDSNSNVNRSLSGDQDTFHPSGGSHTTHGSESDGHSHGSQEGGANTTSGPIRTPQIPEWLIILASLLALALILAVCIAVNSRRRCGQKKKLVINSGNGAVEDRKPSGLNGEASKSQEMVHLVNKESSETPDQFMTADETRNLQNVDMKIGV
sequence,measurement,setting,value
THMPSDPGMNLL [C1],Binding activity / affinity / selectivity ranking in phage ELISA,[1],highest binding activity and frequency; also recorded: considerable affinity
"ELTVMGYYPGMS [ELT, ELTVMGYYPGMS]",Elimination (fluorescence signal four hours after injection),[2]; 4 h,nearly undetectable
same,Time of top fluorescent intensity in tumor,[2]; n = 5,3 h
same,Distribution in liver and kidney,[3],distributed in liver and kidney
same,Kd,CD44v3–v10 protein,611 nM
EHDNTGMLYSVD [control peptide],Fluorescent staining of MKN-45,MKN-45 cells,only background staining
same,Fluorescent staining of HEK-293 transfected with empty plasmid,[4],only background staining
same,Fluorescent staining of CD44v3–v10 over expressed HEK-293,[5],only background staining
same,Fluorescent staining of MKN-28,MKN-28 cells,only background staining
same,Fluorescent staining of SGC-7901,SGC-7901 cells,only background staining
same,Distribution in liver and kidney,[3],distributed in liver and kidney
same,Strong fluorescence on excised tumor tissue (mice positive/total),[3]; five mice per group,not control group
THMPSDPGMNLL,Inhibition of candidate phage binding by displayed peptide,[6],dose-dependent manner
ELTVMGYYPGMS [C3],Binding activity / affinity / selectivity ranking in phage ELISA,[1],highest binding activity and frequency; also recorded: second highest selectivity; also recorded: highest affinity
